Results taken from article PMC4564109 (Journal of biomolecular screening, 2014).
pIC50: −log10 of the molar value. Read-outs that look alike come from different tables or passages of the source.

How the values were obtained:
SOD = SOD Determination kit; format: biochemical; conditions: 1 μM and 100 μM
RNase A = target: T1, RNase A (Bos taurus, UniProt P61823); test: Ribonuclease A Detection kit; format: biochemical; conditions: 1 μM and 100 μM
T1 sequence (P61823 27-150): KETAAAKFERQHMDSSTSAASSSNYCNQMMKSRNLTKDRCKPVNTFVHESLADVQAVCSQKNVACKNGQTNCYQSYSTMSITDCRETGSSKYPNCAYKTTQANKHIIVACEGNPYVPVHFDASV

recombinant murine EndoG = target: T2, recombinant murine EndoG (Mus musculus, UniProt O08600); test: HTS fluorescent probe assay with EndoG; format: biochemical; conditions: EndoG 0.14 μM; compared with DNase I
T2 sequence (O08600 45-294): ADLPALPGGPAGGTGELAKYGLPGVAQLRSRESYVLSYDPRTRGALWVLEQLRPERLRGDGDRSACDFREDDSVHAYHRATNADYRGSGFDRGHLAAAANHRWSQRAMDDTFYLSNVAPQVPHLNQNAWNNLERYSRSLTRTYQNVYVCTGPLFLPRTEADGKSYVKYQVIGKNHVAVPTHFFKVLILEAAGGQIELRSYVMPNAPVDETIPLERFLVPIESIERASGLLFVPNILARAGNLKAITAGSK
Procedure, shortened: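 Fluorescence was read kinetically at 37 °C, and mean velocity (mRFU/min) was taken over 20 min after background subtraction. Activity was expressed as a percentage of the DMSO control.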

DNase II = target: T3, DNase II (Sus scrofa, UniProt O62855); test: HTS fluorescent probe assay with DNase II; format: biochemical; conditions: DNase II 3.32 nM, pH 5.0; compared with DNase I
T3 sequence (O62855 22-364): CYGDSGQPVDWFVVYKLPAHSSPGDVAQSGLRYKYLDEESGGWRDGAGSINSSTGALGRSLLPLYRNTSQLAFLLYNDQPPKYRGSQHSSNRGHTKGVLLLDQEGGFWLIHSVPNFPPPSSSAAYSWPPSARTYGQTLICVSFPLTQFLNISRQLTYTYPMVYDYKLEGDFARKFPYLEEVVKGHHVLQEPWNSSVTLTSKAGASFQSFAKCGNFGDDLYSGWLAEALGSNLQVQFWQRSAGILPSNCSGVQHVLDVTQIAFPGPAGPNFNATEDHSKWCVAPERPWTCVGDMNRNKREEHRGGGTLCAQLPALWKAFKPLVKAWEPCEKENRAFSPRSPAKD

Benzonase = Benzonase (Serratia marcescens, UniProt P13717); test: Plasmid incision assay; format: biochemical, bacterial; conditions: 10 μM
Procedure, shortened: (§1)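 Plasmid incision: 1 μg pECFP plasmid in 2 mM CaCl₂, 5 mM MgCl₂, 10 mM Tris-HCl pH 7.4, 0.5 mM DTT, test compound in DMSO (1% final), nuclease added, 1 h at 37 °C. The reaction was stopped with SDS/EDTA and run on a 1% agarose TAE gel at 7 V/cm for 35 min. Ethidium bromide-stained supercoiled band was quantified densitometrically.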

EndoG [1] = test: EndoG protein expression by quantitative immunohistochemistry; format: cell-based, rat; conditions: NRK-52E cells, cisplatin 60 μM
Procedure, shortened: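 NRK-52E cells were fixed in 5% formalin and stained with rabbit anti-EndoG (1:200 in 0.5% BSA, 0.05% Tween-20, PBS), then AlexaFluor 647 anti-rabbit IgG (1:400), with DAPI counterstain. The control omitted the primary antibody. Red-channel mean optical density was recorded over 10 independent fields per subset. Mean ± SD, n = 4.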

[2] = target: T4, recombinant human DNase I (Homo sapiens, UniProt P24855); test: High-throughput DNase I screening assay; format: biochemical; conditions: for Type of inhibition according to Lineweaver–Burk plots: DNase I
T4 sequence (P24855 23-282): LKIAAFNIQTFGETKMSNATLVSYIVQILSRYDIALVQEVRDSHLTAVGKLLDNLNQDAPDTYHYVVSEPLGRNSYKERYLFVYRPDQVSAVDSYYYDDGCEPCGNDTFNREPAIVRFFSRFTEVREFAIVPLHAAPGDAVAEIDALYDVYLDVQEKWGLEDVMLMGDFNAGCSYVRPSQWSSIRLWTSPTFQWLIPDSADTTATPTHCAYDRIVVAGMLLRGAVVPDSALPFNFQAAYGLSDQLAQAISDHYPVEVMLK

protease = test: Protease Fluorescent Detection kit; format: biochemical; conditions: 1 μM and 100 μM
NRK-52E cells [3] = test: Cell death assay; format: cell-based, rat; conditions: for Protection against cisplatin-induced cell death (LDH release): cisplatin 60 μM, 24 h; for Cytotoxicity of the inhibitor: highest concentration tested
Procedure, shortened: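 NRK-52E rat tubular epithelial cells were grown in DMEM with 5% FBS at 37 °C, 5% CO₂, and used within 1 d after confluence. Cells were seeded at 8000–10,000 per well, grown 24 h, then pre-incubated 2 h with serial dilutions of test compound. Cisplatin 60 μM was added, and LDH release was measured after 24 h with a CytoTox96 kit. Mean ± SD, n = 4.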

NRK-52E cells [4] = test: TUNEL assay of cisplatin-induced DNA fragmentation; format: cell-based, rat; conditions: inhibitor 100 μM, 24 h cisplatin 60 μM
Procedure, shortened: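 Cells were exposed to cisplatin for 24 h in the presence of test compound at 100 μM, fixed in 5% formalin, TUNEL-stained with an in situ cell death detection kit, and counterstained with DAPI. Green-channel mean optical density for TUNEL-positive DNA damage was recorded over 10 independent fields per subset. Mean ± SD, n = 4.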

Solubility in water = format: physicochemical
micrococcal nuclease = micrococcal nuclease (Staphylococcus aureus, UniProt P00644); test: Plasmid incision assay; format: biochemical, bacterial; conditions: 10 μM
Procedure, shortened: as §1

LDH = conditions: 1 μM and 100 μM
EndoG [5] = test: EndoG mRNA expression by real-time RT-PCR; format: cell-based, rat; conditions: NRK-52E cells, cisplatin
[6] = read-out: IC50 against DNase I, DNase I 1.72 nM, 37 °C, HTS assay

Chain of Benzonase (P13717 22-266): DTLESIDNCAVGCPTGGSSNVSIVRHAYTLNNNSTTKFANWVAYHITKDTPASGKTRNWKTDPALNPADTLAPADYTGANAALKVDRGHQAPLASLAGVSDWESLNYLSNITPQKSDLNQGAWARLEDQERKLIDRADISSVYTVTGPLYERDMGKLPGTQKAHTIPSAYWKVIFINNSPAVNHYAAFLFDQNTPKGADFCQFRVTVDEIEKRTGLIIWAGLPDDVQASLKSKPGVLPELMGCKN

For “1,3-phenylene-bis-aminoguanidine hydrochloride [IG-17]”, the “Inhibition of SOD” value (SOD) was “no inhibition activity was observed”, the “Inhibition of RNase A” value (RNase A) was “no inhibition activity was observed” and the “Suppression of EndoG activity” value (recombinant murine EndoG) was “suppress the activity”. The “Suppression of DNase II activity” value (DNase II) was “suppress the activity”, the “Inhibition of Benzonase (PIA)” value (Benzonase) was “absence of inhibition” and the EndoG protein expression (EndoG [1]) was “lower than the control level”. The “Type of inhibition according to Lineweaver–Burk plots” value [2] was “competitive inhibitors”, the pIC50 [2, 6] was 5.05 and the Inhibition of protease (protease) was “no inhibition activity was observed”. The “Protection against cisplatin-induced cell death (LDH release)” value (NRK-52E cells [3]) was “some protection against cisplatin-induced cell death”, the “Cytotoxicity of the inhibitor” value (NRK-52E cells [3]) was “significant cytotoxicity” and the “Inhibition of cisplatin-induced DNA fragmentation (TUNEL)” value (NRK-52E cells [4]) was “marked inhibition”. The Solubility in water (Solubility in water) was “unlimited solubility in water”, the “Inhibition of micrococcal nuclease (PIA)” value (micrococcal nuclease) was “absence of inhibition” and the “Inhibition of LDH” value (LDH) was “no inhibition activity was observed”.
Work on `[Cl-].[Cl-].[Zn+2]` [ZnCl2, reference compound] yielded a pIC50 [2, 6] of 4.74.
With “1,4-phenylene-bis-aminoguanidine hydrochloride [JR-132]” the “Inhibition of SOD” value (SOD) was “no inhibition activity was observed”, the “Inhibition of RNase A” value (RNase A) was “no inhibition activity was observed” and the “Suppression of EndoG activity” value (recombinant murine EndoG) was “suppress the activity”. The “Suppression of DNase II activity” value (DNase II) was “suppress the activity”, the “Inhibition of Benzonase (PIA)” value (Benzonase) was “absence of inhibition” and the EndoG protein expression (EndoG [1]) was “significantly decreased”. The “Type of inhibition according to Lineweaver–Burk plots” value [2] was “competitive inhibitors”, the pIC50 [2, 6] was 5.56 and the Inhibition of protease (protease) was “no inhibition activity was observed”. The “Protection against cisplatin-induced cell death (LDH release)” value (NRK-52E cells [3]) was “some protection against cisplatin-induced cell death”, the “Cytotoxicity of the inhibitor” value (NRK-52E cells [3]) was “significant cytotoxicity” and the “EndoG mRNA expression” value (EndoG [5]) was “significantly decreased”. The “Inhibition of cisplatin-induced DNA fragmentation (TUNEL)” value (NRK-52E cells [4]) was “marked inhibition”, the Solubility in water (Solubility in water) was “unlimited solubility in water” and the “Inhibition of micrococcal nuclease (PIA)” value (micrococcal nuclease) was “absence of inhibition”. The “Inhibition of LDH” value (LDH) was “no inhibition activity was observed”.
Compound `O=C(O)CN(CCN(CC(=O)O)CC(=O)O)CC(=O)O` [EDTA, ethylenediaminetetraacetic acid, reference compound] has a pIC50 [2] of 3.72.
